In assay [1] the test system is Staphylococcus aureus. Description: Antibacterial activity against Staphylococcus aureus after 24 hrs by two fold serial dilution technique. The class given is functional. Put shortly:
(§1)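 Twofold serial broth dilution in nutrient broth. Compounds were taken up in DMSO as 1 mg/ml stocks, and 0.2 ml of stock was added to 1.8 ml of seeded broth for the first dilution, giving six dilutions in all. Seeded broth came from 24 h nutrient agar cultures, with a final inoculum of 10⁵ cfu/ml at pH 7.4 ± 0.2. Tubes were incubated at 37 ± 1 °C, and MIC was read visually after 24 h. Broth-only and solvent controls were included.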

Assay [2] relates to Escherichia coli. Briefly: Antibacterial activity against Escherichia coli after 24 hrs by two fold serial dilution technique. The class given is functional. The gist of the method: as §1
Assay [3] has as its system Klebsiella pneumoniae. Description: Antibacterial activity against Klebsiella pneumoniae after 24 hrs by two fold serial dilution technique. The format is functional. Put shortly:
as §1

The test system of assay [4] is Pseudomonas aeruginosa. Description: Antibacterial activity against Pseudomonas aeruginosa after 24 hrs by two fold serial dilution technique. The format is functional. Put shortly:
as §1

Assay [5] has as its system Salmonella typhi. Briefly: Antibacterial activity against Salmonella typhi after 24 hrs by two fold serial dilution technique. The settings on record: Salmonella enterica. The format is functional, Salmonella enterica subsp. enterica serovar Typhi. The gist of the method:
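Twofold serial broth dilution in nutrient broth. Compounds dissolved in DMSO as 1 mg/ml stocks; 0.2 ml added to 1.8 ml seeded broth, then serially diluted to six dilutions. Inoculum from 24 h nutrient agar cultures, final 10⁵ cfu/ml, pH 7.4 ± 0.2. Incubated at 37 ± 1 °C; MIC read visually at 24 h. Seeded-broth and solvent controls; ciprofloxacin standard.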

Assay [6] concerns Candida albicans. Briefly: Antifungal activity against Candida albicans after 72 to 96 hrs by two fold serial dilution technique. The format is functional. The gist of the method: (§2)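 Twofold serial dilution in Sabouraud's dextrose broth. Compounds were taken up in DMSO as 1 mg/ml stocks, and 0.2 ml of stock was added to 1.8 ml of seeded broth for the first dilution, giving six dilutions. Seeded broth came from 24 h to 7-day Sabouraud's agar slant cultures, with a final inoculum of 1.1–1.5 × 10² cfu/ml. Tubes were incubated at 28 ± 1 °C for 72–96 h, and MIC was read visually. Broth-only and solvent controls were included.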

Assay [7] relates to Aspergillus flavus. Description: Antifungal activity against Aspergillus flavus after 72 to 96 hrs by two fold serial dilution technique. The class given is functional. The gist of the method: as §2
The test system of assay [8] is Rhizopus. Description: Antifungal activity against Rhizopus after 72 to 96 hrs by two fold serial dilution technique. The class given is functional. The gist of the method:
as §2

For assay [9], the system named is Mucor. Description: Antifungal activity against Mucor after 72 to 96 hrs by two fold serial dilution technique. The class given is functional. The gist of the method:
as §2

In brackets after ≈: the same amount, converted by molar mass.

Consider `CC1=C(C(=O)OC(C)C)C(c2ccc(F)cc2)NC(=O)N1` (stereo not drawn), for which the MIC in assay [1] is 12.5 µg/mL (≈ 42.8 µM); in assay [2], 25 µg/mL (≈ 85.5 µM); in assay [3], 25 µg/mL (≈ 85.5 µM); in assay [4], 12.5 µg/mL (≈ 42.8 µM); in [5], 12.5 µg/mL (≈ 42.8 µM); in [6], 12.5 µg/mL (≈ 42.8 µM). Also, the minimum inhibitory concentration (MIC) was 25 µg/mL (≈ 85.5 µM) in assay [7], 12.5 µg/mL (≈ 42.8 µM) in assay [8] and 25 µg/mL (≈ 85.5 µM) in assay [9].
`CC1=C(C(=O)OC(C)C)C(c2ccc(Cl)cc2)NC(=O)N1` (stereo not drawn): the MIC stood at 25 µg/mL (≈ 81 µM) in assay [1]; 50 µg/mL (≈ 162 µM) in assay [2]; 50 µg/mL (≈ 162 µM) in assay [3]; 25 µg/mL (≈ 81 µM) in assay [4]; 25 µg/mL (≈ 81 µM) in assay [5]; 25 µg/mL (≈ 81 µM) in assay [6]. Moreover, the minimum inhibitory concentration (MIC) in assay [7] is 100 µg/mL (≈ 324 µM); in assay [8], 25 µg/mL (≈ 81 µM); in assay [9], 50 µg/mL (≈ 162 µM).
For the compound `C[C@@H]1[C@H](O)[C@@H](C)/C=C/C=C/C=C/C=C/C=C/C=C/C=C/[C@H](O[C@@H]2O[C@H](C)[C@@H](O)[C@H](N)[C@@H]2O)C[C@@H]2O[C@](O)(C[C@@H](O)C[C@@H](O)[C@H](O)CC[C@@H](O)C[C@@H](O)CC(=O)O[C@H]1C)C[C@H](O)[C@H]2C(=O)O` [AMPHOTERICIN B], the minimum inhibitory concentration (MIC) in [6] amounted to 25 µg/mL (≈ 27.1 µM); in assay [7] it was 50 µg/mL (≈ 54.1 µM); in assay [8], 25 µg/mL (≈ 27.1 µM); in [9], 50 µg/mL (≈ 54.1 µM).
For the compound `CC1=C(C(=O)OC(C)C)C(c2ccc(C)cc2)NC(=O)N1` (stereo not drawn), the MIC in assay [1] is 100 µg/mL (≈ 347 µM); in assay [2] it was 100 µg/mL (≈ 347 µM); in assay [3], 100 µg/mL (≈ 347 µM); in assay [4] it was 50 µg/mL (≈ 173 µM); in assay [5] it was 100 µg/mL (≈ 347 µM); in assay [6] it was 50 µg/mL (≈ 173 µM). Also, the MIC in [7] turned out to be 200 µg/mL (≈ 694 µM); in assay [8], 50 µg/mL (≈ 173 µM); in assay [9] it was 50 µg/mL (≈ 173 µM).
For the compound `CC1=C(C(=O)OC(C)C)C(c2ccccc2Cl)NC(=O)N1` (stereo not drawn), the minimum inhibitory concentration (MIC) was 25 µg/mL (≈ 81 µM) in [1]; 50 µg/mL (≈ 162 µM) in assay [2]; 50 µg/mL (≈ 162 µM) in [3]; 25 µg/mL (≈ 81 µM) in assay [4]; 25 µg/mL (≈ 81 µM) in assay [5]; 25 µg/mL (≈ 81 µM) in assay [6]. Also, the MIC was determined as 100 µg/mL (≈ 324 µM) in assay [7], 50 µg/mL (≈ 162 µM) in assay [8] and 50 µg/mL (≈ 162 µM) in assay [9].
With `CC1=C(C(=O)OC(C)C)C(c2ccccc2)NC(=S)N1` (stereo not drawn), the MIC in assay [1] stood at 50 µg/mL (≈ 172 µM); in [2], 200 µg/mL (≈ 689 µM); in assay [3], 100 µg/mL (≈ 344 µM); in assay [4] it was 50 µg/mL (≈ 172 µM); in assay [5] it was 100 µg/mL (≈ 344 µM); in [6], 50 µg/mL (≈ 172 µM). The MIC in assay [7] stood at 100 µg/mL (≈ 344 µM); in [8], 100 µg/mL (≈ 344 µM); in [9], 50 µg/mL (≈ 172 µM).
Regarding `CC1=C(C(=O)OC(C)C)C(c2ccc([N+](=O)[O-])cc2)NC(=O)N1` (stereo not drawn), the MIC in assay [1], in assay [2], in assay [3], in assay [4], in assay [5] and in assay [6] was 12.5 µg/mL (≈ 39.1 µM) in each case. Further, the minimum inhibitory concentration (MIC) in [7] came out at 25 µg/mL (≈ 78.3 µM); in assay [8], 12.5 µg/mL (≈ 39.1 µM); in [9] it was 12.5 µg/mL (≈ 39.1 µM).
In the case of `COc1ccc(C2NC(=O)NC(C)=C2C(=O)OC(C)C)cc1` (stereo not drawn), the MIC came to 50 µg/mL (≈ 164 µM) in [1]; 100 µg/mL (≈ 329 µM) in assay [2]; 100 µg/mL (≈ 329 µM) in [3]; 50 µg/mL (≈ 164 µM) in assay [4]; 50 µg/mL (≈ 164 µM) in assay [5]; 50 µg/mL (≈ 164 µM) in assay [6]. Moreover, the figures for the minimal inhibitory concentration (MIC) in assay [7], in assay [8] and in assay [9] were 100 µg/mL (≈ 329 µM), 50 µg/mL (≈ 164 µM) and 50 µg/mL (≈ 164 µM), respectively.
Take `CC1=C(C(=O)OC(C)C)C(c2ccccc2)NC(=O)N1` (stereo not drawn): the minimal inhibitory concentration (MIC) in assay [1] was 200 µg/mL (≈ 729 µM); in [2], 200 µg/mL (≈ 729 µM); in assay [3], 200 µg/mL (≈ 729 µM); in assay [4], 100 µg/mL (≈ 365 µM); in assay [5], 200 µg/mL (≈ 729 µM); in assay [6], 100 µg/mL (≈ 365 µM). In addition, the MIC in assay [8] and in assay [9] was 200 µg/mL (≈ 729 µM) in each case.
Consider `O=C(O)c1cn(C2CC2)c2cc(N3CCNCC3)c(F)cc2c1=O` [CIPROFLOXACIN], for which the minimal inhibitory concentration (MIC) in [2] was 25 µg/mL (≈ 75.4 µM); in assay [3], 25 µg/mL (≈ 75.4 µM); in assay [5], 50 µg/mL (≈ 151 µM).

The values above are taken from ChEMBL document CHEMBL1154591, “Synthesis and in vitro microbiological evaluation of novel 4-aryl-5-isopropoxycarbonyl-6-methyl-3,4-dihydropyrimidinones” (2010).
